{"source": "ChEMBL document CHEMBL2311435", "about": "“Development of 18F-labeled picolinamide probes for PET imaging of malignant melanoma” (J Med Chem, 2013)", "key": {"Kidney [1]": {"system": "Kidney", "test": "Drug uptake in kidney of C57BL/6 mouse xenografted with mouse B16F10 cells at 3.7 MBq, iv after 5 mins by PET imaging analysis", "assay_type": "ADME, organism-based, B16-F10", "conditions": "in vivo", "method_in_brief": "(§1)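 Dynamic small-animal PET in B16F10 tumor-bearing mice (n = 4) after tail-vein injection of ~3.7 MBq (100 μCi). Scanning began ~2.0 min post-injection and ran 35 min (6×20 s, 8×60 s, 10×150 s; 24 frames). ROI counts converted to %ID/g assuming 1 g/ml tissue density. No attenuation correction.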"}, "Nucleic Acid [2]": {"system": "Nucleic Acid", "test": "Ratio of drug uptake in tumor to liver of C57BL/6 mouse xenografted with mouse B16F10 cells at 3.7 MBq, iv after 1 hr by gamma-scintillation counting analysis", "assay_type": "ADME, organism-based, B16-F10", "conditions": "in vivo", "method_in_brief": "(§2)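 Same subcutaneous B16F10 model and tail-vein dose of about 3.7 MBq (100 μCi), n = 4 per group. Dissection at 1 or 2 h p.i. Gamma-counter %ID/g of tumor divided by that of blood, lung, liver or muscle, given as mean ± SD.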"}, "Liver": {"system": "Liver", "test": "Biodistribution in liver of C57BL/6 mouse xenografted with mouse B16F10 cells at 3.7 MBq, iv after 2 hrs by gamma-scintillation counting analysis", "assay_type": "ADME, organism-based, B16-F10", "conditions": "in vivo", "method_in_brief": "(§3)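 1.0 × 10^6 B16F10 cells in PBS injected subcutaneously into the right shoulder of C57BL/6 mice, grown to 0.5 cm (~10 day). Tail-vein injection of about 3.7 MBq (100 μCi) 18F probe in PBS (0.1 M, pH 7.4). Killed at 1.0 or 2.0 h p.i. (n = 4 per group). Tissues excised, weighed and gamma-counted; uptake expressed as %ID/g, mean ± SD.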"}, "[3]": {"test": "Drug uptake in tumor of C57BL/6 mouse xenografted with mouse B16F10 cells at 3.7 MBq, iv after 1 hr by PET imaging analysis", "assay_type": "ADME, organism-based, Neoplasm, B16-F10", "conditions": "in vivo", "method_in_brief": "(§4)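 Static small-animal PET at 0.5, 1 and 2 h after tail-vein injection of ~3.7 MBq (100 μCi) into B16F10-bearing C57BL/6 mice (n = 4 per probe). Isoflurane anesthesia, 5% induction and 2% maintenance in O2. Decay-corrected images. ROI-derived %ID/g assumes 1 g/ml density, without attenuation correction. Mean ± SD.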"}, "Blood [4]": {"system": "Blood", "test": "Biodistribution in blood of C57BL/6 mouse xenografted with mouse B16F10 cells at 3.7 MBq, iv after 2 hrs by gamma-scintillation counting analysis", "assay_type": "ADME, organism-based, B16-F10", "conditions": "in vivo", "method_in_brief": "as §3"}, "Mus musculus [5]": {"system": "Mus musculus", "test": "Biodistribution in eye of C57BL/6 mouse xenografted with mouse B16F10 cells at 3.7 MBq, iv after 2 hrs by gamma-scintillation counting analysis", "assay_type": "ADME, organism-based, B16-F10", "conditions": "in vivo", "method_in_brief": "as §3"}, "Brain [6]": {"system": "Brain", "test": "Biodistribution in brain of C57BL/6 mouse xenografted with mouse B16F10 cells at 3.7 MBq, iv after 1 hr by gamma-scintillation counting analysis", "assay_type": "ADME, organism-based, B16-F10", "conditions": "in vivo", "method_in_brief": "as §3"}, "Nucleic Acid [7]": {"system": "Nucleic Acid", "test": "Ratio of drug uptake in tumor to muscle of C57BL/6 mouse xenografted with mouse B16F10 cells at 3.7 MBq, iv after 1 hr by gamma-scintillation counting analysis", "assay_type": "ADME, organism-based, B16-F10", "conditions": "in vivo", "method_in_brief": "as §2"}, "Blood [8]": {"system": "Blood", "test": "Biodistribution in blood of C57BL/6 mouse xenografted with mouse B16F10 cells at 3.7 MBq, iv after 1 hr by gamma-scintillation counting analysis", "assay_type": "ADME, organism-based, B16-F10", "conditions": "in vivo", "method_in_brief": "as §3"}, "Kidney [9]": {"system": "Kidney", "test": "Biodistribution in kidney of C57BL/6 mouse xenografted with mouse B16F10 cells at 3.7 MBq, iv after 1 hr by gamma-scintillation counting analysis", "assay_type": "ADME, organism-based, B16-F10", "conditions": "in vivo", "method_in_brief": "as §3"}, "Muscle tissue": {"system": "Muscle tissue", "test": "Biodistribution in muscle of C57BL/6 mouse xenografted with mouse B16F10 cells at 3.7 MBq, iv after 1 hr by gamma-scintillation counting analysis", "assay_type": "ADME, organism-based, B16-F10", "conditions": "in vivo", "method_in_brief": "as §3"}, "Kidney [10]": {"system": "Kidney", "test": "Biodistribution in kidney of C57BL/6 mouse xenografted with mouse B16F10 cells at 3.7 MBq, iv after 2 hrs by gamma-scintillation counting analysis", "assay_type": "ADME, organism-based, B16-F10", "conditions": "in vivo", "method_in_brief": "as §3"}, "Nucleic Acid [11]": {"system": "Nucleic Acid", "test": "Ratio of drug uptake in tumor to muscle of C57BL/6 mouse xenografted with mouse B16F10 cells at 3.7 MBq, iv after 2 hrs by gamma-scintillation counting analysis", "assay_type": "ADME, organism-based, B16-F10", "conditions": "in vivo", "method_in_brief": "as §2"}, "Mus musculus [12]": {"system": "Mus musculus", "test": "Biodistribution in tumor of C57BL/6 mouse xenografted with mouse B16F10 cells at 3.7 MBq, iv after 1 hr by gamma-scintillation counting analysis", "assay_type": "ADME, organism-based, Neoplasm, B16-F10", "conditions": "in vivo", "method_in_brief": "as §3"}, "Mus musculus [13]": {"system": "Mus musculus", "test": "Biodistribution in lungs of C57BL/6 mouse xenografted with mouse B16F10 cells at 3.7 MBq, iv after 2 hrs by gamma-scintillation counting analysis", "assay_type": "ADME, organism-based, Lung, B16-F10", "conditions": "in vivo", "method_in_brief": "as §3"}, "Intestine [14]": {"system": "Intestine", "test": "Biodistribution in intestine of C57BL/6 mouse xenografted with mouse B16F10 cells at 3.7 MBq, iv after 1 hr by gamma-scintillation counting analysis", "assay_type": "ADME, organism-based, B16-F10", "conditions": "in vivo", "method_in_brief": "as §3"}, "Nucleic Acid [15]": {"system": "Nucleic Acid", "test": "Ratio of drug uptake in tumor to blood of C57BL/6 mouse xenografted with mouse B16F10 cells at 3.7 MBq, iv after 2 hrs by gamma-scintillation counting analysis", "assay_type": "ADME, organism-based, B16-F10", "conditions": "tumour", "method_in_brief": "as §2"}, "Bone": {"system": "Bone", "test": "Biodistribution in bone of C57BL/6 mouse xenografted with mouse B16F10 cells at 3.7 MBq, iv after 1 hr by gamma-scintillation counting analysis", "assay_type": "ADME, organism-based, Bone element, B16-F10", "conditions": "in vivo", "method_in_brief": "as §3"}, "Nucleic Acid [16]": {"system": "Nucleic Acid", "test": "Ratio of drug uptake in tumor to liver of C57BL/6 mouse xenografted with mouse B16F10 cells at 3.7 MBq, iv after 2 hrs by gamma-scintillation counting analysis", "assay_type": "ADME, organism-based, B16-F10", "conditions": "in vivo", "method_in_brief": "as §2"}, "Intestine [17]": {"system": "Intestine", "test": "Biodistribution in intestine of C57BL/6 mouse xenografted with mouse B16F10 cells at 3.7 MBq, iv after 2 hrs by gamma-scintillation counting analysis", "assay_type": "ADME, organism-based, B16-F10", "conditions": "in vivo", "method_in_brief": "as §3"}, "Nucleic Acid [18]": {"system": "Nucleic Acid", "test": "Ratio of drug uptake in tumor to lungs of C57BL/6 mouse xenografted with mouse B16F10 cells at 3.7 MBq, iv after 1 hr by gamma-scintillation counting analysis", "assay_type": "ADME, organism-based, B16-F10", "conditions": "in vivo", "method_in_brief": "as §2"}, "Zone of skin [19]": {"system": "Zone of skin", "test": "Biodistribution in skin of C57BL/6 mouse xenografted with mouse B16F10 cells at 3.7 MBq, iv after 1 hr by gamma-scintillation counting analysis", "assay_type": "ADME, organism-based, B16-F10", "conditions": "in vivo", "method_in_brief": "as §3"}, "Mus musculus [20]": {"system": "Mus musculus", "test": "Biodistribution in eye of C57BL/6 mouse xenografted with mouse B16F10 cells at 3.7 MBq, iv after 1 hr by gamma-scintillation counting analysis", "assay_type": "ADME, organism-based, B16-F10", "conditions": "in vivo", "method_in_brief": "as §3"}, "Zone of skin [21]": {"system": "Zone of skin", "test": "Biodistribution in skin of C57BL/6 mouse xenografted with mouse B16F10 cells at 3.7 MBq, iv after 2 hrs by gamma-scintillation counting analysis", "assay_type": "ADME, organism-based, B16-F10", "conditions": "in vivo", "method_in_brief": "as §3"}, "[22]": {"test": "Drug uptake in tumor of C57BL/6 mouse xenografted with mouse B16F10 cells at 3.7 MBq, iv after 0.5 hrs by PET imaging analysis", "assay_type": "ADME, organism-based, Neoplasm, B16-F10", "conditions": "in vivo", "method_in_brief": "as §4"}, "Pancreas": {"system": "Pancreas", "test": "Biodistribution in pancreas of C57BL/6 mouse xenografted with mouse B16F10 cells at 3.7 MBq, iv after 1 hr by gamma-scintillation counting analysis", "assay_type": "ADME, organism-based, B16-F10", "conditions": "in vivo", "method_in_brief": "as §3"}, "Heart": {"system": "Heart", "test": "Biodistribution in heart of C57BL/6 mouse xenografted with mouse B16F10 cells at 3.7 MBq, iv after 2 hrs by gamma-scintillation counting analysis", "assay_type": "ADME, organism-based, B16-F10", "conditions": "in vivo", "method_in_brief": "as §3"}, "Kidney [23]": {"system": "Kidney", "test": "Drug uptake in kidney of C57BL/6 mouse xenografted with mouse B16F10 cells at 3.7 MBq, iv after 35 mins by PET imaging analysis", "assay_type": "ADME, organism-based, B16-F10", "conditions": "in vivo", "method_in_brief": "as §1"}, "Brain [24]": {"system": "Brain", "test": "Biodistribution in brain of C57BL/6 mouse xenografted with mouse B16F10 cells at 3.7 MBq, iv after 2 hrs by gamma-scintillation counting analysis", "assay_type": "ADME, organism-based, B16-F10", "conditions": "in vivo", "method_in_brief": "as §3"}, "Spleen": {"system": "Spleen", "test": "Biodistribution in spleen of C57BL/6 mouse xenografted with mouse B16F10 cells at 3.7 MBq, iv after 1 hr by gamma-scintillation counting analysis", "assay_type": "ADME, organism-based, B16-F10", "conditions": "in vivo", "method_in_brief": "as §3"}}}
{"smiles": "CCN(CC)CCNC(=O)c1ccc([18F])cn1", "values": [{"measurement": "Drug uptake", "setting": "Kidney [1]", "value": 24.91, "unit": "% ID/g"}, {"measurement": "Ratio", "setting": "Nucleic Acid [2]", "value": 3.79}, {"measurement": "Drug uptake", "setting": "Liver", "value": 3.32, "unit": "% ID/g"}, {"measurement": "Drug uptake", "setting": "[3]", "value": 16.61, "unit": "% ID/g"}, {"measurement": "Drug uptake", "setting": "Blood [4]", "value": 0.19, "unit": "% ID/g"}, {"measurement": "Drug uptake", "setting": "Mus musculus [5]", "value": 32.83, "unit": "% ID/g"}, {"measurement": "Drug uptake", "setting": "Brain [6]", "value": 1.28, "unit": "% ID/g"}, {"measurement": "Ratio", "setting": "Nucleic Acid [7]", "value": 13.84}, {"measurement": "Drug uptake", "setting": "Blood [8]", "value": 0.42, "unit": "% ID/g"}, {"measurement": "Drug uptake", "setting": "Kidney [9]", "value": 3.32, "unit": "% ID/g"}, {"measurement": "Drug uptake", "setting": "Muscle tissue", "value": 1.16, "unit": "% ID/g"}, {"measurement": "Drug uptake", "setting": "Kidney [10]", "value": 1.03, "unit": "% ID/g"}, {"measurement": "Ratio", "setting": "Nucleic Acid [11]", "value": 36.79}, {"measurement": "Drug uptake", "setting": "Mus musculus [12]", "value": 15.2, "unit": "% ID/g"}, {"measurement": "Drug uptake", "setting": "Mus musculus [13]", "value": 0.69, "unit": "% ID/g"}, {"measurement": "Drug uptake", "setting": "Intestine [14]", "value": 2.01, "unit": "% ID/g"}, {"measurement": "Ratio", "setting": "Nucleic Acid [15]", "value": 88.25}, {"measurement": "Drug uptake", "setting": "Bone", "value": 2.4, "unit": "% ID/g"}, {"measurement": "Ratio", "setting": "Nucleic Acid [16]", "value": 5.14}, {"measurement": "Drug uptake", "setting": "Intestine [17]", "value": 0.88, "unit": "% ID/g"}, {"measurement": "Ratio", "setting": "Nucleic Acid [18]", "value": 9.94}, {"measurement": "Drug uptake", "setting": "Zone of skin [19]", "value": 1.3, "unit": "% ID/g"}, {"measurement": "Drug uptake", "setting": "Mus musculus [20]", "value": 37.47, "unit": "% ID/g"}, {"measurement": "Drug uptake", "setting": "Zone of skin [21]", "value": 0.68, "unit": "% ID/g"}, {"measurement": "Drug uptake", "setting": "[22]", "value": 12.74, "unit": "% ID/g"}, {"measurement": "Drug uptake", "setting": "Pancreas", "value": 1.61, "unit": "% ID/g"}, {"measurement": "Drug uptake", "setting": "Heart", "value": 0.59, "unit": "% ID/g"}, {"measurement": "Drug uptake", "setting": "Kidney [23]", "value": 9.44, "unit": "% ID/g"}, {"measurement": "Drug uptake", "setting": "Brain [24]", "value": 0.42, "unit": "% ID/g"}, {"measurement": "Drug uptake", "setting": "Spleen", "value": 1.78, "unit": "% ID/g"}]}
